Measurements: ChEMBL document CHEMBL1806409, “Design, synthesis and biological evaluation of novel 4-thiazolidinones containing indolin-2-one moiety as potential antitumor agent” (Eur J Med Chem, 2011)

Assays:
MDA-MB-231 = assay: Cytotoxicity against human MDA-MB-231 cells assessed as cell growth inhibition after 72 hrs by MTT assay; assay type: functional, cell-based; conditions: MDA-MB-231, 72 h
Procedure, shortened: (§1)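 Cancer lines grown in MEM with 10% FBS. About 4 × 10³ cells/well were seeded in MEM and incubated 24 h at 37 °C, 5% CO₂. Compounds were then added at final concentrations and exposure ran 72 h. MTT was added for 4 h at 37 °C and formazan dissolved in DMSO. Absorbance was read at 492 nm against a 630 nm reference. IC50 is the average of three determinations.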

HT-29 [1] = assay: Cytotoxicity against human HT-29 cells assessed as cell growth inhibition after 72 hrs by MTT assay; assay type: functional, cell-based; conditions: HT-29, 72 h; procedure, shortened: as §1
NCI-H460 = assay: Cytotoxicity against human H460 cells assessed as cell growth inhibition after 72 hrs by MTT assay; assay type: functional, cell-based; conditions: NCI-H460, 72 h; procedure, shortened: as §1
SMMC-7721 = assay: Cytotoxicity against human SMMC7721 cells assessed as cell growth inhibition after 72 hrs by MTT assay; assay type: functional, cell-based; conditions: SMMC-7721, 72 h; procedure, shortened: as §1
WI-38 [2] = assay: Cytotoxicity against human WI38 cells assessed as cell growth inhibition after 72 hrs by MTT assay; assay type: cell-based; conditions: WI-38, 72 h
Procedure, shortened: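 WI-38 normal human fetal lung fibroblasts were seeded at about 4 × 10³ cells/well and held 24 h at 37 °C, 5% CO₂, then exposed to compounds for 72 h. MTT was given for 4 h at 37 °C and formazan dissolved in DMSO. A492 was read with a 630 nm reference, and IC50 was averaged from three runs.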

WI-38 [3] = assay: Selectivity index, ratio of IC50 for human WI38 cells to IC50 for human H460 cells; assay type: functional
Procedure, shortened: (§2)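 The index is the IC50 in WI-38 normal fibroblasts divided by the IC50 in the cancer line (H460 or HT-29). Each IC50 comes from a 72 h MTT growth-inhibition assay averaged over three determinations.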

HT-29 [4] = assay: Selectivity index, ratio of IC50 for human WI38 cells to IC50 for human HT-29 cells; assay type: functional; procedure, shortened: as §2

Row | SMILES | IC50 (MDA-MB-231) | IC50 (HT-29 [1]) | IC50 (NCI-H460) | IC50 (SMMC-7721) | IC50 (WI-38 [2]) | Ratio IC50 (WI-38 [3]) | Ratio IC50 (HT-29 [4])
1 | CN(C)CCN1C(=O)/C(=C/c2ccc(O)cc2)SC1=S | 84.2 µM | 59.7 µM | 46.1 µM | – | – | – | –
2 | Cc1ccc2c(c1)/C(=c1/sc(=Cc3ccc4c(c3)OCO4)c(=O)n1CCN(C)C)C(=O)N2 | 8.1 µM | 1.03 µM | 4.03 µM | – | – | – | –
3 | CN(C)CCn1c(=O)c(=Cc2ccc3c(c2)OCO3)s/c1=C1\C(=O)Nc2cc(F)ccc21 | 2.42 µM | 1.36 µM | 2.81 µM | – | – | – | –
4 | CN(C)CCn1c(=O)c(=Cc2ccc(O)cc2)s/c1=C1\C(=O)Nc2ccccc21 (mixture of isomers) | 4.28 µM | 1.39 µM | 0.98 µM | – | – | – | –
5 | Cc1ccc2c(c1)/C(=c1/sc(=Cc3ccc(O)cc3)c(=O)n1CCN(C)C)C(=O)N2 (mixture of isomers) | 1.32 µM | 2.29 µM | 1.77 µM | – | – | – | –
6 | COc1cc(C=c2s/c(=C3\C(=O)Nc4ccc(F)cc43)n(CCN(C)C)c2=O)cc(OC)c1OC (mixture of isomers) | 1.9 µM | 2.53 µM | 1.7 µM | 6.06 µM | 8.1 µM | – | –
7 | CCN(CC)CCCn1c(=O)c(=Cc2ccc3c(c2)OCO3)s/c1=C1\C(=O)Nc2ccccc21 (mixture of isomers) | 1.12 µM | 0.91 µM | 1.02 µM | 3.41 µM | 3.93 µM | – | –
8 | CCN(CC)CCCn1c(=O)c(=Cc2ccc3c(c2)OCO3)s/c1=C1\C(=O)Nc2ccc(C)cc21 (mixture of isomers) | 3.1 µM | 2.11 µM | 1.86 µM | – | – | – | –
9 | CCN(CC)CCCn1c(=O)c(=Cc2ccc3c(c2)OCO3)s/c1=C1\C(=O)Nc2ccc(F)cc21 (mixture of isomers) | 0.77 µM | 0.025 µM | 0.075 µM | 1.95 µM | 6.98 µM | 93 | 279
10 | CCN(CC)CCCn1c(=O)c(=Cc2ccc3c(c2)OCO3)s/c1=C1\C(=O)Nc2cc(F)ccc21 (mixture of isomers) | 4.13 µM | 0.19 µM | 1.91 µM | 4.02 µM | 8.3 µM | – | –
11 | CCN(CC)CCCn1c(=O)c(=Cc2ccc3c(c2)OCO3)s/c1=C1\C(=O)Nc2ccc(Cl)cc21 (mixture of isomers) | 3.13 µM | 0.437 µM | 1 µM | 3.12 µM | 3.32 µM | – | –
12 | CCN(CC)CCCn1c(=O)c(=Cc2ccc(F)c(F)c2)s/c1=C1\C(=O)Nc2ccc(F)cc21 (mixture of isomers) | 1.22 µM | 0.64 µM | 1.3 µM | 3.07 µM | 4.3 µM | – | –
13 | CCN(CC)CCCn1c(=O)c(=Cc2ccc(F)c(F)c2)s/c1=C1\C(=O)Nc2cc(F)ccc21 (mixture of isomers) | 2.9 µM | 0.028 µM | 1.12 µM | 5.33 µM | 4.45 µM | – | –
14 | CCN(CC)CCCn1c(=O)c(=Cc2ccc(F)cc2F)s/c1=C1\C(=O)Nc2ccccc21 (mixture of isomers) | > 200 µM | > 200 µM | 5.47 µM | – | – | – | –
15 | CCN(CC)CCCn1c(=O)c(=Cc2ccc(F)cc2F)s/c1=C1\C(=O)Nc2cc(F)ccc21 (mixture of isomers) | 2.1 µM | 1.52 µM | 2.33 µM | – | – | – | –
16 | CCN(CC)CCCn1c(=O)c(=Cc2ccc(F)cc2F)s/c1=C1\C(=O)Nc2ccc(Cl)cc21 (mixture of isomers) | > 200 µM | > 200 µM | 6.1 µM | – | – | – | –
17 | CCN(CC)CCCn1c(=O)c(=Cc2cc(OC)c(OC)c(OC)c2)s/c1=C1\C(=O)Nc2ccccc21 (mixture of isomers) | 2.39 µM | 1.97 µM | 1.67 µM | – | – | – | –
18 | CCN(CC)CCCn1c(=O)c(=Cc2cc(OC)c(OC)c(OC)c2)s/c1=C1\C(=O)Nc2ccc(C)cc21 (mixture of isomers) | > 200 µM | > 200 µM | 2.67 µM | – | – | – | –
19 | CCN(CC)CCCn1c(=O)c(=Cc2cc(OC)c(OC)c(OC)c2)s/c1=C1\C(=O)Nc2ccc(F)cc21 (mixture of isomers) | > 200 µM | > 200 µM | 0.78 µM | 2.21 µM | 2.02 µM | – | –
20 | CN(C)CCn1c(=O)c(=Cc2ccc(O)cc2)s/c1=C1\C(=O)Nc2ccc(F)cc21 (mixture of isomers) | 4.2 µM | 1.48 µM | 1.27 µM | – | – | – | –

Row | SMILES | IC50 (MDA-MB-231) | IC50 (HT-29 [1]) | IC50 (NCI-H460) | IC50 (SMMC-7721) | IC50 (WI-38 [2]) | Ratio IC50 (WI-38 [3]) | Ratio IC50 (HT-29 [4])
21 | CN(C)CCn1c(=O)c(=Cc2ccc(O)cc2)s/c1=C1\C(=O)Nc2cc(F)ccc21 (mixture of isomers) | 3.45 µM | 2.27 µM | 1.43 µM | – | – | – | –
22 | CN(C)CCn1c(=O)c(=Cc2ccc(O)cc2)s/c1=C1\C(=O)Nc2ccc(Cl)cc21 (mixture of isomers) | 3.25 µM | 2.46 µM | 2.03 µM | – | – | – | –
23 | CN(C)CCn1c(=O)c(=Cc2ccc(O)cc2)s/c1=C1\C(=O)Nc2ccc(Br)cc21 (mixture of isomers) | 2.52 µM | 1.92 µM | 1.11 µM | – | – | – | –
24 | COc1ccc(C=c2s/c(=C3\C(=O)Nc4cc(F)ccc43)n(CCN(C)C)c2=O)cc1 (mixture of isomers) | 2.09 µM | 2.3 µM | 2.2 µM | – | – | – | –
25 | CN(C)CCn1c(=O)c(=Cc2ccc(F)c(F)c2)s/c1=C1\C(=O)Nc2ccc(F)cc21 (mixture of isomers) | 9.48 µM | 3.09 µM | 44.7 µM | – | – | – | –
26 | CN(C)CCn1c(=O)c(=Cc2ccc(F)c(F)c2)s/c1=C1\C(=O)Nc2cc(F)ccc21 (mixture of isomers) | 25 µM | 12.1 µM | 6.4 µM | – | – | – | –
27 | Cc1ccc2c(c1)/C(=c1/sc(=Cc3ccc(F)c(F)c3)c(=O)n1CCN(C)C)C(=O)N2 (mixture of isomers) | > 200 µM | 7.43 µM | 59.7 µM | – | – | – | –
28 | CN(C)CCn1c(=O)c(=Cc2ccc(F)cc2F)s/c1=C1\C(=O)Nc2cc(F)ccc21 (mixture of isomers) | 8.44 µM | 6.46 µM | 3.2 µM | – | – | – | –
29 | COc1ccc(C=c2s/c(=C3\C(=O)Nc4ccc(Cl)cc43)n(CCN(C)C)c2=O)c(OC)c1 (mixture of isomers) | 3.83 µM | 1.53 µM | 10.6 µM | – | – | – | –
30 | COc1ccc(C=c2s/c(=C3\C(=O)Nc4cc(F)ccc43)n(CCN(C)C)c2=O)c(OC)c1 (mixture of isomers) | 4.83 µM | 0.868 µM | 20.5 µM | 6.81 µM | 3.01 µM | – | –
31 | COc1ccc(OC)c(C=c2s/c(=C3\C(=O)Nc4cc(F)ccc43)n(CCN(C)C)c2=O)c1 (mixture of isomers) | 14.5 µM | 4.45 µM | 7.15 µM | – | – | – | –
32 | COc1ccc(OC)c(C=c2s/c(=C3\C(=O)Nc4ccccc43)n(CCN(C)C)c2=O)c1 (mixture of isomers) | 21 µM | 96 µM | 63.7 µM | – | – | – | –
33 | CN(C)CCn1c(=O)c(=Cc2ccc3c(c2)OCO3)s/c1=C1\C(=O)Nc2ccccc21 (mixture of isomers) | 3.23 µM | 0.7 µM | 0.82 µM | 2.74 µM | 1.77 µM | – | –
34 | CCN(CC)CCCn1c(=O)c(=Cc2cc(OC)c(OC)c(OC)c2)s/c1=C1\C(=O)Nc2cc(F)ccc21 (mixture of isomers) | > 200 µM | > 200 µM | 1.41 µM | – | – | – | –
35 | CCN(CC)CCCn1c(=O)c(=Cc2cc(OC)c(OC)c(OC)c2)s/c1=C1\C(=O)Nc2ccc(Cl)cc21 (mixture of isomers) | > 200 µM | > 200 µM | 2.99 µM | – | – | – | –
36 | CCN(CC)CCCn1c(=O)c(=Cc2ccc(O)cc2)s/c1=C1\C(=O)Nc2ccc(C)cc21 (mixture of isomers) | 1.81 µM | 0.77 µM | 0.26 µM | 5.09 µM | 5.75 µM | – | –
37 | CCN(CC)CCCn1c(=O)c(=Cc2ccccc2O)s/c1=C1\C(=O)Nc2ccccc21 (mixture of isomers) | > 200 µM | > 200 µM | > 200 µM | – | – | – | –
38 | CCN(CC)CCCn1c(=O)c(=Cc2ccccc2O)s/c1=C1\C(=O)Nc2ccc(C)cc21 (mixture of isomers) | 15.9 µM | 8.07 µM | 11.3 µM | – | – | – | –
39 | CCN(CC)CCCn1c(=O)c(=Cc2ccccc2O)s/c1=C1\C(=O)Nc2ccc(Br)cc21 (mixture of isomers) | 19.9 µM | 18.1 µM | 51.7 µM | – | – | – | –
40 | CCN(CC)CCNC(=O)c1c(C)[nH]c(/C=C2\C(=O)Nc3ccc(F)cc32)c1C [SUNITINIB] | 3.7 µM | 1.3 µM | 2.7 µM | 6.47 µM | 8.56 µM | – | –
